Test system: Plasmodium falciparum
Assay: In vitro antimalarial activity against Plasmodium falciparum Dd2
Assay type: functional, organism-based
In short: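 P. falciparum Dd2 grown in RPMI 1640 with 10% heat-treated human serum and 3 mg/l gentamycin, 0.3% parasitaemia, 2.5% haematocrit; compounds 0.3 to 100 μM. After 48 h, [8-³H]hypoxanthine added and incubated a further 18 h. Cells filtered, washed, and incorporated radioactivity counted by scintillation to give IC50.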

Row | Compound | IC50
1 | N=C(N)c1cccc(NC(=O)Nc2ccc(S(=O)(=O)NCc3ccccc3)cc2)c1 | 450 nM
2 | N=C(N)c1ccc(NC(=O)Nc2ccc(S(=O)(=O)NCc3c(F)ccc(F)c3F)cc2)cc1 | 210 nM
3 | N=C(N)c1cccc(NC(=O)Nc2cccc(S(=O)(=O)NCc3ccccc3)c2)c1 | 6200 nM
4 | N=C(N)c1cccc(NC(=O)Nc2ccc(S(=O)(=O)NCc3ccc(S(N)(=O)=O)cc3)cc2)c1 | 7 nM
5 | N=C(N)c1cccc(NC(=O)Nc2ccc(S(=O)(=O)NCCN3CCOCC3)cc2)c1 | > 2500 nM
6 | N=C(N)c1cccc(NC(=O)Nc2ccc(S(=O)(=O)NCc3cc(F)c(F)cc3F)cc2)c1 | 1800 nM
7 | N=C(N)c1cccc(NC(=O)Nc2ccc(S(=O)(=O)Nc3cccc4ccccc34)cc2)c1 | 17000 nM
8 | N=C(N)c1ccc(NC(=O)Nc2cccc(S(=O)(=O)NCc3c(F)ccc(F)c3F)c2)cc1 | 190 nM
9 | N=C(N)c1cccc(NC(=O)Nc2ccc(S(=O)(=O)NCc3c(F)ccc(F)c3F)cc2)c1 | 17 nM
10 | N=C(N)c1cccc(NC(=O)Nc2ccc(S(=O)(=O)NCc3ccc(F)c(F)c3)cc2)c1 | 1110 nM
11 | N=C(N)c1cccc(NC(=O)Nc2ccc(S(=O)(=O)NCc3ccc(F)cc3F)cc2)c1 | 1110 nM
12 | N=C(N)c1ccc(NC(=O)Nc2ccc(S(=O)(=O)NCc3ccccc3)cc2)cc1 | 400 nM
13 | CCCCNS(=O)(=O)c1ccc(NC(=O)Nc2cccc(C(=N)N)c2)cc1 | 3900 nM
14 | N=C(N)c1cccc(NC(=O)Nc2ccc(S(=O)(=O)Nc3ccc4ccccc4c3)cc2)c1 | 8200 nM
15 | N=C(N)c1cccc(NC(=O)Nc2cccc(C(=N)N)c2)c1 [AMICARBALIDE] | 5 nM
16 | N=C(N)c1cccc(NC(=O)Nc2ccc(S(=O)(=O)NCc3ccc(F)cc3)cc2)c1 | 320 nM
17 | N=C(N)c1ccc(NC(=O)Nc2cccc(S(=O)(=O)NCc3ccc(S(N)(=O)=O)cc3)c2)cc1 | > 2500 nM
18 | N=C(N)c1cccc(NC(=O)Nc2cccc(S(=O)(=O)NCc3c(F)ccc(F)c3F)c2)c1 | 250 nM
19 | N=C(N)c1ccc(NC(=O)Nc2cccc(S(=O)(=O)NCc3ccccc3)c2)cc1 | 410 nM
20 | N=C(N)c1cccc(NC(=O)Nc2cccc(S(=O)(=O)NCc3ccc(S(N)(=O)=O)cc3)c2)c1 | 980 nM
21 | N=C(N)c1cccc(NC(=O)Nc2ccc(S(=O)(=O)NCc3cccc(F)c3)cc2)c1 | 500 nM
22 | N=C(N)c1cccc(NC(=O)Nc2ccc(S(=O)(=O)N3CCc4ccccc4C3)cc2)c1 | 610 nM
23 | N=C(N)c1cccc(NC(=O)Nc2ccc(S(N)(=O)=O)cc2)c1 | > 4900 nM
24 | CNS(=O)(=O)c1ccc(NC(=O)Nc2cccc(C(=N)N)c2)cc1 | 3000 nM
25 | N=C(N)c1cccc(NC(=O)Nc2ccc(S(=O)(=O)NCc3ccccc3F)cc2)c1 | 620 nM
26 | N=C(N)c1cccc(NC(=O)Nc2ccc(S(=O)(=O)NCCO)cc2)c1 | 890 nM
27 | N=C(N)c1ccc(NC(=O)Nc2ccc(S(=O)(=O)NCc3ccc(S(N)(=O)=O)cc3)cc2)cc1 | 90 nM
28 | N=C(N)c1cccc(NC(=O)Nc2ccc(S(=O)(=O)Nc3ccccc3)cc2)c1 | 9000 nM
